How the values were obtained:
HCT-116 = experiment: Cytotoxicity against human HCT-116 cells assessed as inhibition of cell growth measured after 72 hrs by CellTiter-Glo reagent based luminescence assay; assay type: functional; details: HCT-116, 72 h
Outline: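 Cells (HCT-116 in McCoy's 5A; U87-MG in DMEM 4.5 g/L glucose; all with 10% serum, 1% glutamine, 37 °C, 5% CO2) seeded at 3 × 10³/well, treated after 24 h with 10 final concentrations by serial dilution; vehicle controls. After 72 h, CellTiter-Glo luminescence; IC50 from four- or five-parameter logistic fit, triplicate, mean of three experiments.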

[1] = Metabolic stability in human liver microsomes assessed as half life measured after 96 hrs by HPLC-MS/MS analysis; assay type: ADME, Microsome
Outline: (§1)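 Compound (100 μM final) incubated at 37 °C with rat or human liver microsomes (1 mg/mL protein, pH 7.4) and NADPH-generating system; triplicate aliquots at 0–144 h quenched with isoCA-4 internal standard and ethyl acetate, quantified by HPLC-MS/MS against calibration curves.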

[2] = Drug metabolism in rat liver microsomes assessed as O-demethylated metabolite formation measured after 96 hrs by ESI-HRMS assay; assay type: ADME, Microsome
Outline: (§2)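 Rat or human liver microsomes at 1 mg/mL final protein in 10 mM buffer, pH 7.4, prewarmed to 37 °C with an NADPH-generating system (0.6 mM NADP, 6.4 mM glucose-6-phosphate, 2 U/mL G6P dehydrogenase). Substrate 100 μM final; shaken at 37 °C. Triplicate aliquots taken at 0–96 h (up to 144 h), ethyl acetate quench with internal standard, then HPLC-MS/MS (positive ESI, m/z 150–450, CID).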

[3] = Inhibition of porcine brain tubulin polymerization incubated for 30 mins followed by cooling on ice for 10 mins and measured by UV spectrometer assay; assay type: tissue-based, Sus scrofa
Outline: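 Porcine brain tubulin (Shelanski isolation) in 0.1 M MES, 1.5 mM GTP, 1 mM EGTA, 1 mM β-ME, 1 mM MgCl2, pH 6.7, diluted to 1.5 mg/mL; ligand or DMSO 30 min at 20 °C, 10 min on ice. Assembly by 450 nm turbidity on 4→37 °C shift, plateau minus baseline vs no-ligand control (100%); IC50 from mono-exponential fit of ligand:tubulin ratio, three independent experiments.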

[4] = Metabolic stability in rat liver microsomes assessed as half life measured after 96 hrs by HPLC-MS/MS analysis; assay type: ADME, Microsome; outline: as §1
[5] = Drug metabolism in human liver microsomes assessed as hydroxylated metabolite formation measured after 96 hrs by ESI-HRMS assay; assay type: ADME, Microsome
Outline: (§3)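 Compound at 100 μM final incubated at 37 °C with rat or human liver microsomes (1 mg/mL protein, 10 mM buffer pH 7.4) plus NADPH-generating system (0.6 mM NADPNa4, 6.4 mM glucose-6-phosphate, 2 U/mL G6PDH). After 96 h, ethyl acetate extraction and HPLC-MS/MS (positive ESI, m/z 150–450, collision-induced dissociation) to identify metabolites.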

[6] = Drug metabolism in human liver microsomes assessed as O-demethylated metabolite formation measured after 96 hrs by ESI-HRMS assay; assay type: ADME, Microsome; outline: as §2
[7] = Drug metabolism in rat liver microsomes assessed as hydroxylated metabolite formation measured after 96 hrs by ESI-HRMS assay; assay type: ADME, Microsome; outline: as §3

Compound	IC50 (HCT-116)	other results
C=C(c1cc(OC)c(OC)c(OC)c1)c1ccc2c(c1)cc1ccccn12	213 nM	–
Cc1nc(N(C)c2ccc3c(c2)cc2ccccn23)c2ccccc2n1	6.87 nM	–
Cc1cc(N(C)c2ccc3c(c2)cc2ccccn23)c2ccccc2n1	78.4 nM	–
Cc1nc(N(C)c2ccc3c(c2)cc2n3CCOC2)c2ccccc2n1	10.4 nM	–
CCn1c(CO)cc2cc(N(C)c3cc(C)nc4ccccc34)ccc21	21.6 nM	–
C=C(c1ccc2c(c1)cc1n2CC=CC1)c1cc(C)nc2ccccc12	25.7 nM	–
COc1cc(N(C)c2ccc3c(c2)cc2n3CC=CC2)cc(OC)c1OC	959 nM	–
COCc1cc2cc(N(C)c3cc(C)nc4ccccc34)ccc2n1C	10.2 nM	–
C=C(c1cc(OC)c(OC)c(OC)c1)c1ccc2c(c1)cc(CO)n2C	2.12 nM	–
Cc1cc(N(C)c2ccc3c(c2)cc2n3CCOC2)c2ccccc2n1	3.22 nM	–
C=C(c1ccc2c(c1)cc(CO)n2C)c1cc(C)nc2ccccc12	1.25 nM	–
C=C(c1cc(OC)c(OC)c(OC)c1)c1ccc2c(c1)cc(CO)n2CC	0.52 nM	half-life [1]: 89 h; Drug metabolism [2]: Metabolite_Detected; IC50 [3]: 2900 nM; half-life [4]: 70 h; Drug metabolism [5]: Metabolite_Detected; Drug metabolism [6]: Metabolite_Detected; Drug metabolism [7]: Metabolite_Detected
C=C(c1cc(OC)c(OC)c(OC)c1)c1ccc2c(c1)cc(COC)n2C	72.4 nM	–

From ChEMBL document CHEMBL5055628, “Anticancer properties of indole derivatives as IsoCombretastatin A-4 analogues” (Eur J Med Chem, 2021)
